The values that follow come from ChEMBL document CHEMBL4513216, “Probing the Open Global Health Chemical Diversity Library for Multistage-Active Starting Points for Next-Generation Antimalarials” (ACS Infect Dis, 2020).

System in one data set: not listed separately
Nature of the data set: (§1) Toxicity liver stage against HepG2, at 10uM. The following applies: human, HepG2-A16-CD81EGFP cells; read-out: INHIBITION
The class given is cell-based. The arrangement: test concentration 10 uM, cell line HepG2-A16-CD81EGFP. The essentials: (§2)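 Uninfected HepG2-A16-CD81EGFP cells, 3 × 10^3 per well, 1536-well, plated on prespotted compound at 10 μM final, parasite-free screening media added to match infected plates; puromycin 10 μM positive, DMSO 0.5% negative; run in parallel with 48 h PbLuc assay at 37 °C, 5% CO2; viability by CellTiter-Glo luminescence, normalized to controls.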
For `CCc1c(C)nn2c(O)cc(C3CCN(C(=O)c4ccccn4)C3)nc12` (stereo not given), the cytotoxicity at 10 µM was 6.7%.
Still for that read-out and setting: in the case of `COC(=O)CNC(=O)CCCn1cnc2ccccc2c1=O` it was -7.48%; in that of `CN(Cc1ncc[nH]1)C(=O)C(C)(C)NC(=O)c1cccs1`, 11.6%.
Still for that read-out and setting: in the case of `O=C(NCc1cccnc1)Nc1cc(C(F)(F)F)c[nH]c1=O` it was -1.78%; in that of `OCC1N(Cc2ccc(F)cc2)C2CCC1(O)CC2` (stereo not given), 8.05%; in that of `O=C(NCc1ccco1)N1CCOC(c2ccccc2Cl)C1` (stereo not given), -1.91%.
Still for that read-out and setting: in the case of `Cn1nnnc1SCC1(O)CCCCC1` it was 1.06%; in that of `COCCNc1ccccc1CNC(=O)C1CCCOC1` (stereo not given), -8.3%; in that of `COc1ccc(CN(C)CC(O)COCc2ccccc2Cl)c(OC)c1` (stereo not given), 18.8%.
Turning to `CC(C)c1nccn1C(C)C(=O)NC1CCOCC1` (stereo not given), the cytotoxicity at 10 µM is -2.07%.
Consider `CN(Cc1ccc(Cl)c(F)c1)C(=O)CCc1ccncc1`, for which the cytotoxicity at 10 µM came to 3.31%.
On the same count and under the same terms, then `CCOc1ccc(NS(=O)(=O)c2cc(C)c(C(=O)O)s2)c(C)c1`, with -3.21%; and `CCc1nccn1C1CCCN(C(=O)c2ccn(-c3ccccc3)n2)C1` (stereo not given), with 5.84%; and `CCC(NS(=O)(=O)N1CCOCC1)c1ccccc1OC` (stereo not given), with -45.1%.
As for `N#Cc1ccnc(N2CCN(CC(O)c3ccc(F)c(F)c3)CC2)c1` (stereo not given), the cytotoxicity at 10 µM was 2.8%.
`Cc1cnn(CC2CCCN2C(=O)CCc2c(C)noc2Cl)c1` (stereo not given): the cytotoxicity at 10 µM was -8.31%.
The same measure, in the same setting: in the case of `O=C(c1cccs1)N1CC[C@@H](N2CCOCC2)[C@@H]1Cc1ccccc1` it was -81.6%; in that of `CN(Cc1ccncc1)C(=O)c1ccc2c(c1O)OC(C)(C)C2`, 1.95%.
On the same count and under the same terms, in the case of `O=C(c1cccc(N2CCCC2=O)c1)N1CCCC(n2cccn2)C1` (stereo not given) it was -8.22%; in that of `CC(=O)N1CCN(C(=O)c2sccc2Br)CC1`, 6.83%.
As for `COc1ccc(-c2nc3c([nH]2)CCNC3)c(OC)c1OC`, the cytotoxicity at 10 µM stood at 0.786%.
Same read-out and setting: in the case of `CCOC(=O)[C@H]1CNC[C@@H]1C(=O)OCC` it was 6.1%; in that of `COc1cc(CNC(=O)Nc2cc(C(F)(F)F)c[nH]c2=O)ccn1`, 1.53%; in that of `Cc1ncc2c(n1)CN(CC(O)COc1ccc(C#N)cc1)CC2` (stereo not given), 7.45%.
Turning to `Cc1nc(CN2CCO[C@@H]3CN(C(=O)NC(C)C)CC[C@@H]3C2)cs1`, the cytotoxicity at 10 µM was determined as 0.41%.
Still for that read-out and setting: then `NCc1cccc(NC(=O)CCN2CCOCC2)c1`, with -0.509%.
Still for that read-out and setting: in the case of `CC(C)c1cc(N2CCC(CCC(=O)NC3CC3)CC2)n2nccc2n1` it was -9.12%.
With `Cn1nc(CNC(=O)c2ccc(OC(F)(F)F)cc2)c2c1CCOC2`, the cytotoxicity at 10 µM was 7.03%.
Turning to `CCOc1cc(C(=O)N2CCCC(n3nc(C)nc3C)C2)ccn1` (stereo not given), the cytotoxicity at 10 µM is -5.99%.
On the same count and under the same terms, then `Cn1c(C(N)=O)cc2c1CN(C(=O)C1CCCN(C3CCCC3)C1)CC2` (stereo not given), with -47.1%.
With `c1coc(CN2CCO[C@H]3[C@H](OCC4CCCC4)CC[C@@H]32)c1`, the cytotoxicity at 10 µM came out at 19.7%.
Turning to `CN(Cc1cccc(CCN)c1)Cc1cccc2ncccc12`, the cytotoxicity at 10 µM stood at 7.82%.
Consider `Cc1nccc(-c2ccccc2)c1C(=O)N1CCC2(CCCO2)CC1`, for which the cytotoxicity at 10 µM was determined as 2.34%.
On the same count and under the same terms, in the case of `CC(C)Cc1noc(CNc2ccccc2CC(=O)N(C)C)n1` it was 0.489%.
Still for that read-out and setting: then `CNC(=O)Cn1c(CO)cnc1SCc1ccccc1Cl`, with 2.6%; and `COc1ccc(-c2nnc([C@H]3CCN(C4CCC4)C3)o2)cc1`, with -8.1%.
Consider `COc1ccc(-c2nc(CC(=O)N(C)CCC#N)cs2)cc1OC`, for which the cytotoxicity at 10 µM came out at 0.19%.
As to `COCCC(=O)N1CCCC1c1nccnc1Nc1ncccn1` (stereo not given), the cytotoxicity at 10 µM was -14.8%.
Take `CC(C)C(Nc1nc(C(F)(F)F)nc2ccccc12)C(=O)O` (stereo not given): the cytotoxicity at 10 µM was -1.98%.
Take `Cc1cc(-c2nn3c(C)nnc3s2)n[nH]1`: the cytotoxicity at 10 µM is 6.52%.
On to `Cc1noc([C@H]2COC[C@H]3CN(C(=O)Cc4ccc(F)cc4)C[C@H]32)n1`, for which the cytotoxicity at 10 µM is -21.1%.
Consider `CN(Cc1nc(CC2CC2)no1)CC1Cc2ccccc2O1` (stereo not given), for which the cytotoxicity at 10 µM is -2.53%.
The same measure, in the same setting: then `Cc1nc(-c2cccc(N3CCC(N[C@@H]4CCOC4)CC3)c2)cs1`, with -8.16%; and `O=C(NCCNc1cnccn1)N1CCc2ccccc2C1`, with -2.73%; and `Cc1cccc(CN2CCC(c3nccn3CC(N)=O)CC2)n1`, with -5.41%.
Turning to `Cc1cc(C)c2nc(C)c(C(=O)N3CCC(N4CCCC4)CC3)cc2c1`, the cytotoxicity at 10 µM is -3.19%.
For `CN(C)C(=O)N1C[C@H]2CC[C@@H](C1)N(Cc1nnc(-c3ccco3)o1)C2`, the cytotoxicity at 10 µM worked out at 5.9%.
The same measure, in the same setting: then `O=C(CCCn1cncn1)N1CCC2(CCCNC2=O)C1` (stereo not given), with -3.89%.
As for `CCc1nc(C2CCCN2CC(=O)Nc2sc(C)c(C)c2C)no1` (stereo not given), the cytotoxicity at 10 µM was -10.9%.
Same read-out and setting: in the case of `COCCN(CCOC)c1nc2c(s1)c(C)nn2C` it was -40.5%; in that of `CC(C)OCCCNC(=O)CS(=O)(=O)Cc1ccc(C(C)C)cc1`, 0.239%; in that of `Oc1cccc(CN2C[C@@H]3CC[C@H]2CN(Cc2cccnc2)C3)c1`, -121%.
With `CSc1ccc(NC(=O)NCC(O)C2CC2)cc1F` (stereo not given), the cytotoxicity at 10 µM came to 6.32%.
On to `Cc1cc(C)nc(N2CC[C@@]3(O)CCN(S(=O)(=O)N(C)C)C[C@H]3C2)n1`, for which the cytotoxicity at 10 µM amounted to 3.5%.
For `CN1CCC(CNC(=O)c2cccc(C(F)(F)F)c2)c2ccccc21` (stereo not given), the cytotoxicity at 10 µM was 17.4%.
On the same count and under the same terms, then `CCc1c(C)nc2n(c1=O)CC(C(=O)Nc1sccc1C(=O)OC)CS2` (stereo not given), with 3.24%.
On the same count and under the same terms, in the case of `Cc1cc(N2CCC(O)(CN(C)C)C2)c2cc3c(cc2n1)OCO3` (stereo not given) it was 45.4%.
The same measure, in the same setting: in the case of `CNC(=O)CN1CC[C@H]2CN(C(=O)c3ccc(C)nc3)C[C@H]2C1` it was 1.61%; in that of `O=C(NCCC(=O)N1CCCCCC1)c1c(O)cc(F)cc1F`, -1.8%.
For the compound `O=S(=O)(N1CCOCC1)N1CCC(Oc2cnccn2)CC1`, the cytotoxicity at 10 µM is -23.3%.
With `Cc1ccc(CN2CCn3c(COc4cccnc4)cnc3C2C)o1` (stereo not given), the cytotoxicity at 10 µM is -111%.
Consider `Cc1occc(=O)c1OCC(=O)N1CCc2ccccc2C1`, for which the cytotoxicity at 10 µM is -0.765%.
On the same count and under the same terms, then `CCN(CC)CCCNc1nc(C)nc2c1CCN(C)C2`, with 3.19%; and `CN(C)C1CCCN(C(=O)c2ccc3sc4c(c3c2)CCNC4=O)CC1` (stereo not given), with -8.58%.
Regarding `O=C1O[C@@H]2CN(Cc3cc4ccccc4o3)C[C@@H]2N1Cc1ccccn1`, the cytotoxicity at 10 µM stood at 5.16%.
Same read-out and setting: then `CC(C)[C@H]1COC(=O)N1Cc1noc(-c2ccccc2)n1`, with 5.01%; and `COc1cccc(N2CCN(C(=O)c3noc4c3CCCCC4)CC2)c1`, with 9.4%; and `Cc1cc(C2CCCN2C(=O)NCc2ccccn2)on1` (stereo not given), with 1.47%.
Consider `O=C([C@H]1CC[C@@H]2[C@@H](CCN2C2CCOCC2)O1)N1CCOCC1`, for which the cytotoxicity at 10 µM is -0.824%.
Still for that read-out and setting: then `CC(=O)N1CCC2(C1)c1ccccc1S(=O)(=O)N2Cc1ccccc1` (stereo not given), with -127%; and `CNc1cc(C)nc(N2C[C@H](C3CC3)[C@@H](N)C2)n1`, with -4.7%; and `O=C(COCc1ccccc1)N1CCCC(n2cncn2)C1` (stereo not given), with -8.6%.
The same measure, in the same setting: in the case of `CC(NC(=O)CCCC(=O)c1cccs1)c1nnc2n1CCC2` (stereo not given) it was -10.2%; in that of `CCOCC1CN(C)Cc2cnn(CC3CCCC3)c21` (stereo not given), -9.7%.
As for `O=C(NCc1nnc2n1CCC2)c1ccc(C2CCCO2)s1` (stereo not given), the cytotoxicity at 10 µM was -12.4%.
On the same count and under the same terms, in the case of `O=c1ccc(-c2cccs2)nn1CN1CCc2ccccc2C1` it was 14.3%; in that of `Cc1ccn2cc(C(=O)N3CCCC3c3c(C)nn(C)c3C)nc2c1` (stereo not given), 3.2%; in that of `CCOc1ccc(SCCNS(=O)(=O)CC)cc1`, 2.71%.
In the case of `Cn1ccc2cc(C(=O)Nc3nc[nH]n3)ccc21`, the cytotoxicity at 10 µM was found to be 1.69%.

The subject of another data set is HepG2. Described as §1. The class given is cell-based. The arrangement: test concentration 10 uM, cell line HepG2-A16-CD81EGFP. Conditions: human, hepg2, 10 µM; 10 µM. The essentials:
as §2
In the case of `CCc1c(C)nn2c(O)cc(C3CCN(C(=O)c4ccccn4)C3)nc12` (stereo not given), the INHIBITION is listed as 4.85%.
